Values joined by “and” are separate entries in the source; they are usually repeats but may differ in a detail not shown here. Equal values may be shown once.
System: U2OS
Experiment: Multiplex assay against U2OS
Assay type: toxicity, cell-based
Conditions: human
Method in brief: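 Phenotypes for tubulin, mitochondrial mass and membrane permeability are expressed as per cents of healthy-nucleus cells. Cells were stained live at seeding with Hoechst33342, BioTracker Green Microtubule Cytoskeleton Dye, MitoTracker Red and Annexin V Alexa Fluor 680, then imaged after compound addition on a CQ1 microscope at 37°C and 5% CO2. Machine-learning gating in CellPathfinder separated Hoechst high-intensity objects from normal cells, divided normal cells by nuclear state (healthy, pyknosed, fragmented) and divided pyknosed cells into mitotic or apoptotic.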

[1] = 12 h, 1 µM, compound concentration 1 uM, replicate 1
[2] = 12 h, 1 µM, compound concentration 1 uM, replicate 2
[3] = 12 h, 10 µM, compound concentration 10 uM, replicate 1
[4] = 12 h, 10 µM, compound concentration 10 uM, replicate 2
[5] = 24 h, 1 µM, compound concentration 1 uM, replicate 1
[6] = 24 h, 1 µM, compound concentration 1 uM, replicate 2
[7] = 24 h, 10 µM, compound concentration 10 uM, replicate 1
[8] = 24 h, 10 µM, compound concentration 10 uM, replicate 2
[9] = 48 h, 10 µM, compound concentration 10 uM, replicate 1
[10] = 48 h, 10 µM, compound concentration 10 uM, replicate 2

Compound: Cl.O=C(c1ccc(Nc2nccc(-c3cc4ccccc4s3)n2)cc1)N1CCC(N2CCCC2)CC1
- Population Apoptotic (%) [1]: 31%
- Population Fragmented Nuclei (%) [1]: 8%
- Population Healthy Nuclei (%) [1]: 80%
- Population Hoechst High Intensity Objects (%) [1]: 1%
- Population Membrane Permeable-Phenotype (%) [1]: 18%
- Population Mitochondria Different-Phenotype (%) [1]: 11%
- Population Mitotic Cells (%) [1]: 68%
- Population Normal (%) [1]: 98%
- Population Pyknosed Nuclei (%) [1]: 11%
- Population Tubulin-Different-Phenotype (%) [1]: 18%
- Total Cell Count [1]: 145
- Population Apoptotic (%) [2]: 0%
- Population Fragmented Nuclei (%) [2]: 20%
- Population Healthy Nuclei (%) [2]: 75%
- Population Hoechst High Intensity Objects (%) [2]: 25%
- Population Membrane Permeable-Phenotype (%) [2]: 13%
- Population Mitochondria Different-Phenotype (%) [2]: 19%
- Population Mitotic Cells (%) [2]: 100%
- Population Normal (%) [2]: 74%
- Population Pyknosed Nuclei (%) [2]: 4%
- Population Tubulin-Different-Phenotype (%) [2]: 19%
- Total Cell Count [2]: 110
- Population Apoptotic (%) [3]: 68% and 85%
- Population Fragmented Nuclei (%) [3]: 15% and 25%
- Population Healthy Nuclei (%) [3]: 6%
- Population Hoechst High Intensity Objects (%) [3]: 5% and 7%
- Population Membrane Permeable-Phenotype (%) [3]: 46% and 76%
- Population Mitochondria Different-Phenotype (%) [3]: 92%
- Population Mitotic Cells (%) [3]: 31% and 14%
- Population Normal (%) [3]: 94% and 92%
- Population Pyknosed Nuclei (%) [3]: 77% and 66%
- Total Cell Count [3]: 174 and 176
- Population Apoptotic (%) [4]: 93% and 70%
- Population Fragmented Nuclei (%) [4]: 35% and 26%
- Population Healthy Nuclei (%) [4]: 7% and 13%
- Population Membrane Permeable-Phenotype (%) [4]: 50% and 54%
- Population Mitochondria Different-Phenotype (%) [4]: 100% and 81%
- Population Normal (%) [4]: 78% and 93%
- Population Pyknosed Nuclei (%) [4]: 57% and 60%
- Population Tubulin-Different-Phenotype (%) [4]: 100% and 90%
- Total Cell Count [4]: 73
- Population Apoptotic (%) [5]: 38%
- Population Fragmented Nuclei (%) [5]: 10%
- Population Healthy Nuclei (%) [5]: 81%
- Population Hoechst High Intensity Objects (%) [5]: 3%
- Population Membrane Permeable-Phenotype (%) [5]: 19%
- Population Mitochondria Different-Phenotype (%) [5]: 16%
- Population Mitotic Cells (%) [5]: 61%
- Population Normal (%) [5]: 96%
- Population Pyknosed Nuclei (%) [5]: 8%
- Population Tubulin-Different-Phenotype (%) [5]: 14%
- Total Cell Count [5]: 148
- Population Apoptotic (%) [6]: 44%
- Population Fragmented Nuclei (%) [6]: 25%
- Population Healthy Nuclei (%) [6]: 68%
- Population Hoechst High Intensity Objects (%) [6]: 14%
- Population Membrane Permeable-Phenotype (%) [6]: 12%
- Population Mitochondria Different-Phenotype (%) [6]: 11%
- Population Mitotic Cells (%) [6]: 55%
- Population Normal (%) [6]: 85%
- Population Pyknosed Nuclei (%) [6]: 5%
- Population Tubulin-Different-Phenotype (%) [6]: 13%
- Total Cell Count [6]: 97
- Population Apoptotic (%) [7]: 94% and 98%
- Population Fragmented Nuclei (%) [7]: 31% and 18%
- Population Healthy Nuclei (%) [7]: 4% and 9%
- Population Hoechst High Intensity Objects (%) [7]: 12% and 23%
- Population Membrane Permeable-Phenotype (%) [7]: 100%
- Population Mitochondria Different-Phenotype (%) [7]: 100% and 80%
- Population Mitotic Cells (%) [7]: 5% and 1%
- Population Normal (%) [7]: 87% and 76%
- Population Pyknosed Nuclei (%) [7]: 63% and 71%
- Population Tubulin-Different-Phenotype (%) [7]: 100%
- Total Cell Count [7]: 171 and 213
- Population Apoptotic (%) [8]: 100%
- Population Fragmented Nuclei (%) [8]: 36% and 26%
- Population Healthy Nuclei (%) [8]: 16%
- Population Hoechst High Intensity Objects (%) [8]: 14% and 31%
- Population Mitotic Cells (%) [8]: 0%
- Population Normal (%) [8]: 85% and 68%
- Population Pyknosed Nuclei (%) [8]: 59% and 58%
- Population Tubulin-Different-Phenotype (%) [8]: 87%
- Total Cell Count [8]: 192 and 76
- Population Apoptotic (%) [9]: 98%
- Population Fragmented Nuclei (%) [9]: 32%
- Population Healthy Nuclei (%) [9]: 6%
- Population Hoechst High Intensity Objects (%) [9]: 26%
- Population Membrane Permeable-Phenotype (%) [9]: 75%
- Population Mitochondria Different-Phenotype (%) [9]: 100%
- Population Mitotic Cells (%) [9]: 1%
- Population Normal (%) [9]: 73%
- Population Pyknosed Nuclei (%) [9]: 61%
- Population Tubulin-Different-Phenotype (%) [9]: 100%
- Total Cell Count [9]: 154
- Population Apoptotic (%) [10]: 100%
- Population Fragmented Nuclei (%) [10]: 28%
- Population Healthy Nuclei (%) [10]: 50%
- Population Hoechst High Intensity Objects (%) [10]: 44%
- Population Membrane Permeable-Phenotype (%) [10]: 100%
- Population Mitotic Cells (%) [10]: 0%
- Population Normal (%) [10]: 55%
- Population Pyknosed Nuclei (%) [10]: 21%
- Total Cell Count [10]: 77
